The test system of data set [1] is T-24. Kind of data set: Induction of apoptosis in human T24 cells assessed as increase of caspase-3-mediated DEVDase activity at 5 ug/ml after 4 hrs. As to conditions: in the assay text read “5 uM” for “5 ug/ml”. Type of data set: functional. A digest of the protocol: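 Positive-control arm: T24 cells exposed to sanguinarine for 4 h. Lysate supernatant then assayed for DEVD-AFC cleavage kinetically at room temperature (ex 380/em 500 nm), expressed as U/mg protein.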

For a further data set, the system named is DU-145. Kind of data set: Cytotoxicity against human DU145 cells after 48 hrs by MTT assay. Format: functional, cell-based. Conditions: DU-145, 48 h. The method in brief: (§1)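 T24, DU145 and MCF7 grown in high-glucose DMEM with 10% fetal calf serum and penicillin/streptomycin. BALB/3T3 mouse fibroblasts grown in the same medium with 10% newborn calf serum. Cells seeded at 10 000/well for 24 h, then exposed 48 h at 37 C. MTT 0.5 mg/mL for 2 h, formazan dissolved in DMSO, read at 550 nm. EC50 is the concentration that lowers MTT reduction by 50% versus untreated control.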

Data set [2] is described as follows: Lipophilicity, log P of the compound. Format: physicochemical. Conditions: octanol/water.
In another data set the test system is MCF7. Kind of data set: Cytotoxicity against human MCF7 cells after 48 hrs by MTT assay. Type of data set: functional, cell-based. As to conditions: MCF7, 48 h. The method in brief: as §1
A general note: Tetrazolium dyes change colour on reduction, which living cells bring about.

The next data set concerns BALB/3T3. Kind of data set: Cytotoxicity against mouse BALB/3T3 cells after 48 hrs by MTT assay. Format: cell-based. Conditions: BALB/3T3, 48 h. A digest of the protocol: as §1
Data set [3] has as its system T-24. Kind of data set: Cytotoxicity against human T24 cells after 48 hrs by MTT assay. Type of data set: functional, cell-based. As to conditions: T-24, 48 h. The method in brief:
as §1

The test system of data set [4] is T-24. Kind of data set: Induction of apoptosis in human T24 cells assessed as increase of caspase-3-mediated DEVDase activity at 100 ug/ml after 6 hrs. Type of data set: functional. A digest of the protocol:
(§2)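 T24 cells exposed 6 or 24 h at 37 C, washed twice in PBS, lysed and centrifuged. Supernatant incubated with DEVD-AFC substrate, cleavage followed kinetically at room temperature (ex 380 nm, em 500 nm). Activity given as U/mg protein, protein by Lowry method with BSA standard.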

Data set [5] deals with T-24. Kind of data set: Induction of apoptosis in human T24 cells assessed as increase of caspase-3-mediated DEVDase activity at 10 ug/ml after 6 hrs. Format: functional. The method in brief:
as §2

Data set [6] deals with T-24. Kind of data set: Induction of apoptosis in human T24 cells assessed as increase of caspase-3-mediated DEVDase activity at 10 ug/ml after 24 hrs. Type of data set: functional. The method in brief:
as §2

Data set [7] has as its system T-24. Kind of data set: Induction of apoptosis in human T24 cells assessed as increase of caspase-3-mediated DEVDase activity at 1 ug/ml after 24 hrs. Type of data set: functional. A digest of the protocol:
as §2

The subject of data set [8] is T-24. Kind of data set: Induction of apoptosis in human T24 cells assessed as increase of caspase-3-mediated DEVDase activity at 1 ug/ml after 6 hrs. Format: functional. A digest of the protocol: as §2
Data set [9] concerns T-24. Kind of data set: Induction of apoptosis in human T24 cells assessed as increase of caspase-3-mediated DEVDase activity at 100 ug/ml after 24 hrs. Type of data set: functional. A digest of the protocol: as §2
Data set [10] relates to T-24. Kind of data set: Anticancer activity against human T24 cells assessed as decreased in intracellular ATP level after 6 hrs by ATPlite assay. Type of data set: functional, cell-based. The method in brief: (§3)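 T24 cells in high-glucose DMEM with 10% FCS were exposed 6 h at 37 C to compound over a 1–100 range, alongside untreated controls. Intracellular ATP was measured by ATPlite luminescence kit. Groups were compared by one-way ANOVA with Bonferroni test.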

Data set [11] relates to T-24. Kind of data set: Anticancer activity against human T24 cells assessed as decreased in intracellular ATP level at 100 ug/ml after 6 hrs by ATPlite assay. Format: functional, cell-based. A digest of the protocol:
as §3

For data set [12], the system named is T-24. Kind of data set: Anticancer activity against human T24 cells assessed as inhibition of cell proliferation at 10 ug/ml after 10 days using crystal violet staining by clonogenic assay. Type of data set: functional. A digest of the protocol:
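T24 cells (500) seeded at single-cell density and left to adhere overnight. Compound exposure 24 h, then washed with warm PBS and regrown 10 days in fresh medium. Colonies stained with crystal violet to score clonogenic survival.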

Values after ≈ are worked out from the molar mass of the structure shown. Active and inactive are the calls of the source. No cut-off for these calls is given here. Where only a bound is given, the exact number is not on record here.

Take `C[n+]1cc2c3c(ccc2c2ccc4cc5c(cc4c21)OCO5)OCO3` [SANGUINARIUM]: the Activity in the data set on T-24 [1] is recorded as 639.2 U/mg.

On to `COc1ccc(OC)c(NC2=C(Cl)C(=O)c3ccccc3C2=O)c1`, for which the EC50 – broadly, the concentration needed to bring the measured effect to its halfway point – in the data set with DU-145 amounted to 6 µg/mL (≈ 17.5 µM); in the data set on MCF7, 4.6 µg/mL (≈ 13.4 µM); in the data set with BALB/3T3 it was 0.7 µg/mL (≈ 2.04 µM); in the data set on T-24 [3] it was 2.4 µg/mL (≈ 6.98 µM). In addition, in data set [2] (read-out: logP), the logP (in general, the decadic logarithm of the partition coefficient of the neutral form, usually between octanol and water) amounted to 1.34.

For the compound `COc1ccc(OC)c(NC2=CC(=O)c3ccccc3C2=O)c1`, the EC50 with DU-145 is 35.2 µg/mL (≈ 114 µM); in the data set on MCF7, 1.2 µg/mL (≈ 3.88 µM); with BALB/3T3, 11.5 µg/mL (≈ 37.2 µM); in the data set on T-24 [3] it was 10.9 µg/mL (≈ 35.2 µM). Moreover, in data set [2] (read-out: logP), the logP worked out at 1.3.

As to `O=C1C(Cl)=C(Nc2ccc(O)cc2)C(=O)c2ccccc21`, the EC50 with DU-145 was determined as 1.9 µg/mL (≈ 6.34 µM); in the data set with MCF7 it was 2.8 µg/mL (≈ 9.34 µM); with BALB/3T3, 0.6 µg/mL (≈ 2 µM); in the data set on T-24 [3] it was 0.6 µg/mL (≈ 2 µM). In data set [2] (read-out: logP), the logP worked out at 1.2.

On to `CN(C1=CC(=O)c2ccccc2C1=O)c1ccccc1`, for which the EC50 came out at 20.9 µg/mL (≈ 79.4 µM) with DU-145, 7.8 µg/mL (≈ 29.6 µM) with MCF7, 43.3 µg/mL (≈ 164 µM) in the data set on BALB/3T3 and 8.4 µg/mL (≈ 31.9 µM) with T-24 [3]. Moreover, the logP in data set [2] (read-out: logP) came to 2.34.

For the compound `COc1ccc(NC2=C(Cl)C(=O)c3ccccc3C2=O)cc1`, the EC50 in the data set on DU-145 was greater than 1000 µg/mL; in the data set with MCF7, greater than 1000 µg/mL; in the data set with BALB/3T3 it was 13.7 µg/mL (≈ 43.7 µM); in the data set with T-24 [3], 438 µg/mL (≈ 1390 µM). In addition, the log partition coefficient (logP) in data set [2] (read-out: logP) is 1.46.

Consider `COc1ccc(NC2=CC(=O)c3ccccc3C2=O)cc1`, for which the Activity with T-24 [4] is on record as 3.4 U/mg; in the data set on T-24 [5] it was 5 U/mg; in the data set with T-24 [6], 4.5 U/mg; with T-24 [7] it was 5 U/mg; in the data set with T-24 [8] it was 5.9 U/mg; with T-24 [9], 3.4 U/mg. Also, the Activity entry with T-24 [10] is “Dose-dependent effect”. For the same compound, the EC50 in the data set on DU-145 amounted to 7.6 µg/mL (≈ 27.2 µM); with MCF7, 3.7 µg/mL (≈ 13.2 µM); in the data set with BALB/3T3, 35.7 µg/mL (≈ 128 µM); in the data set on T-24 [3], 8.1 µg/mL (≈ 29 µM). Besides, in [2] (read-out: logP), the lipophilicity (logP) came out at 1.43. Moreover, in the data set on T-24 [11], the result was Active. Also, the inhibition (in general, the relative decrease from the control value, in per cent) at 10 µg/mL in the data set on T-24 [12] (T-24, 240 h) amounted to 75%.

Consider `CN(C1=C(Cl)C(=O)c2ccccc2C1=O)c1ccccc1`, for which the EC50 with DU-145 worked out at 6.7 µg/mL (≈ 22.5 µM); in the data set with MCF7 it was 1.2 µg/mL (≈ 4.03 µM); with BALB/3T3, 0.8 µg/mL (≈ 2.69 µM); with T-24 [3] it was 6 µg/mL (≈ 20.2 µM). Also, the logP in [2] (read-out: logP) came out at 2.38.

For `Cc1ccccc1NC1=CC(=O)c2ccccc2C1=O`, the EC50 came to 7.7 µg/mL (≈ 29.2 µM) in the data set with DU-145, 0.8 µg/mL (≈ 3.04 µM) in the data set with MCF7, 6.2 µg/mL (≈ 23.5 µM) in the data set on BALB/3T3 and 7.7 µg/mL (≈ 29.2 µM) in the data set with T-24 [3]. Also, the logP in [2] (read-out: logP) stood at 2.04.

In the case of `O=C1C(Cl)=C(Nc2ccccc2)C(=O)c2ccccc21`, the EC50 in the data set with DU-145 came to 66.8 µg/mL (≈ 235 µM); with MCF7, 6.3 µg/mL (≈ 22.2 µM); in the data set with BALB/3T3, 9.1 µg/mL (≈ 32.1 µM); in the data set with T-24 [3], 14.8 µg/mL (≈ 52.2 µM). The same compound showed a logP in data set [2] of 1.59.

Consider `O=C1C=C(Nc2ccc(O)cc2)C(=O)c2ccccc21`, for which the Activity in the data set with T-24 [4] is recorded as 3 U/mg; in the data set on T-24 [5], 2.7 U/mg; with T-24 [6] it was 4.9 U/mg; in the data set on T-24 [7], 5.1 U/mg; with T-24 [8], 6 U/mg; in the data set with T-24 [9] it was 4 U/mg. In addition, in the data set with T-24 [10], the Activity result was “Dose-dependent effect”. Moreover, the EC50 came to 0.9 µg/mL (≈ 3.39 µM) with DU-145, 0.8 µg/mL (≈ 3.02 µM) with MCF7, 6 µg/mL (≈ 22.6 µM) with BALB/3T3 and 2.3 µg/mL (≈ 8.67 µM) in the data set on T-24 [3]. In addition, the logP in [2] (read-out: logP) came out at 1.16. Also, the outcome in the data set with T-24 [11] and with T-24 [12] was Active.

On to `O=C1C=C(Nc2ccccc2)C(=O)c2ccccc21`, for which the EC50 in the data set with DU-145 is 4 µg/mL (≈ 16 µM); with MCF7 it was 2.6 µg/mL (≈ 10.4 µM); with BALB/3T3, 0.2 µg/mL (≈ 0.802 µM); in the data set with T-24 [3], 1.2 µg/mL (≈ 4.81 µM). In [2] (read-out: logP), the logP was found to be 1.55.

Consider `Cc1ccccc1NC1=C(Cl)C(=O)c2ccccc2C1=O`, for which the EC50 in the data set on DU-145 amounted to 25.8 µg/mL (≈ 86.7 µM); in the data set with MCF7, 4.9 µg/mL (≈ 16.5 µM); with BALB/3T3, 3.2 µg/mL (≈ 10.7 µM); in the data set with T-24 [3], 9.3 µg/mL (≈ 31.2 µM). Besides, in data set [2] (read-out: logP), the logP was 2.08.

(Values after ChEMBL document CHEMBL1629415, “Biological evaluation of donor-acceptor aminonaphthoquinones as antitumor agents” (Eur J Med Chem, 2010).)
